Compounds with a hit are over-represented: about 1.7% of the library has one in this group of screens.
LMPTP block = LMPTP (human) inhibition | P24666 | recombinant LMPTP-A, OMFP fluorogenic substrate, fluorescence intensity | actives 0.22% (n = 360,000) | inhibition, % at 20 µM;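 active means compounds that cut the enzyme signal by at least half of the control window in the single-dose screen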;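 further: plate controls were DMSO wells with enzyme plus substrate for no effect and substrate without enzyme for full effect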
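Assay system: LMPTP-A enzyme. Input: 0.625 nM LMPTP-A final. Probe or stimulus: 400 µM OMFP. Compound dosing: single 20 µM dose. Schedule: 50 min dark incubation at room temperature. Detection: fluorescence intensity of OMFP turnover product. Read-out: percent inhibition versus substrate-only and uninhibited controls. Benchmarks: no-enzyme low control, uninhibited high control.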
STEP block = blocks human striatal-enriched tyrosine phosphatase; recombinant STEP, OMFP fluorogenic substrate, fluorescence; P54829; inhibition, % at 20 µM; actives 0.25% (n = 360,000); AID 588621;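 active means inhibition at 20 µM, scaled per plate between control wells, above about 37%, limit read from the data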;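 further: 0% = DMSO with enzyme and substrate and 100% = substrate only without enzyme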
Target sequence (P54829 whole entry, looked up): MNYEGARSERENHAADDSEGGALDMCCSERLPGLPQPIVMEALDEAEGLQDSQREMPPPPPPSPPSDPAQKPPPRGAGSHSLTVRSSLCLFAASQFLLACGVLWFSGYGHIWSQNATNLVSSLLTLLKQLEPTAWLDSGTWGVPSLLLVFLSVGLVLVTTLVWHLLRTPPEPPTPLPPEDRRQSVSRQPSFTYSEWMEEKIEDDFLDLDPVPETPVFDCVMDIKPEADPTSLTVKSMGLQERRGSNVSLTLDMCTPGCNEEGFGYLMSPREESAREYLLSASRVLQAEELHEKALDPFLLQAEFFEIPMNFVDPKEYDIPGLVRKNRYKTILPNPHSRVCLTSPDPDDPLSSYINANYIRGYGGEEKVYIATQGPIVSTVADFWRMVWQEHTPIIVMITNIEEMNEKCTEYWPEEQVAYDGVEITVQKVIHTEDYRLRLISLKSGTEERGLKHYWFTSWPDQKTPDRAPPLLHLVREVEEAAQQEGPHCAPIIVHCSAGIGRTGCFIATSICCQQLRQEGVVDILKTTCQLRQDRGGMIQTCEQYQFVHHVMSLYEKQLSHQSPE
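System: STEP phosphatase, cell-free reaction; Buffer or medium: Bis-Tris pH 6.0 buffer with DTT, detergent; Incubation: 20 min at room temperature, dark; Measured by: fluorescence, 480/540 nm.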
DNMT1 block = blocks human DNA methyltransferase DNMT1. DNMT1 molecular beacon, Hinp1I cleavage, fluorescence. inhibition (reported as % activation of signal), % at 10 µM. actives 0.83% (n = 360,000). AID 588458; in the data active means inhibition above about 50%
Scp-1 inhibitor = blocks human Scp-1 phosphatase activity | Q9GZU7 | Recombinant Scp1, phosphopeptide, malachite green phosphate absorbance | inhibition, % at 20 µM | actives 0.88% (n = 340,000) | AID 493091;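 active means inhibition above about 50% at 20 µM, limit read from the data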;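 further: plate controls were DMSO wells with enzyme for no effect and wells lacking enzyme for full effect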
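Test system: SCP-1 phosphatase catalytic domain, residues 76-261; measured by: colorimetric phosphate reagent with accelerator and stabiliser, absorbance at 630 nm; timing: enzyme reaction 45 min at room temperature, colour 5 min, stabilisation 30 min; also added: Phosphorylated 17-residue peptide substrate; compound dosing: one concentration, 20 µM, with 1.0% DMSO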
SUMO1-SIM PPI = alters human SUMO1 binding to SIM partners. inhibition, % at 20 µM. SUMO1 binding to a labelled peptide, TR-FRET, 1 h. P63165. actives 0.33% (n = 360,000); in the data active means inhibition above about 37%
Scp1 confirm = Scp-1 (human) inhibition, single-dose confirmed | actives 61% (n = 2,500) | recombinant SCP-1 catalytic domain, phosphate release, malachite green absorbance | shares compounds with Scp-1 inhibitor | inhibition, % at 20 µM;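 further: plate controls were DMSO with enzyme for no effect and buffer wells lacking enzyme for full effect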
Scp-1 MG ctr = colorimetric interference in Scp-1 counter-screen. shares compounds with Scp-1 inhibitor. Colorimetric interference counterscreen, malachite green absorbance 630 nm. apparent inhibition (interference), % at 20 µM. 2,500 tested, under 10 active;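 further: compounds added after enzyme reaction finished so only phosphate colour detection is probed; plate controls were DMSO wells with completed Scp-1 reaction for no effect and substrate wells lacking enzyme for full effect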
Scp-1 Tm shift = Scp-1 (human) binding by thermal shift | actives 25% (n = 1,500) | thermal shift relative to vanadate control, % at 40 µM | AID 540329 | shares compounds with Scp-1 inhibitor | Recombinant SCP1, Sypro Orange thermal shift Tm;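 active means substances whose mean melting-temperature shift, as a percentage of the reference inhibitor's shift, reaches about 5.3%, limit read from the data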;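 further: 0% = Tm of DMSO wells and 100% = Tm with sodium orthovanadate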
Active calls of the source: *; x = no result shown.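 How the source made its calls, unless noted: active means inhibition of at least 30% at 20 µM; inactive means the rest.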

SMILES	LMPTP block	STEP block	DNMT1 block	Scp-1 inhibitor	SUMO1-SIM PPI	Scp1 confirm	Scp-1 MG ctr	others
C[n+]1ccccc1Nc1cc([N+](=O)[O-])ccc1N	0	0	0	69*	-11	87*	-16	Scp-1 Tm shift=0
COc1ccc(N2CCN(C(=O)NC3CC(=O)N(c4ccc(OC)cc4)C3)CC2)cc1 (stereo not drawn)	0	-2	2	-9	-2	x	x
CCC[N+]1(CC#CC2(O)CCCCC2)CCOCC1	-1	-3	3	59*	-2	77*	-22	Scp-1 Tm shift=-6
CCC(C)c1ccccc1NC(=O)c1cccc(-n2cnnn2)c1 (stereo not drawn)	0	-3	-4	73*	-2	-1	-10
N/C(=N/OC(=O)c1cccc([N+](=O)[O-])c1)c1cccc([N+](=O)[O-])c1	0	4	3	95*	-24	75*	-22	Scp-1 Tm shift=6.6*
CC(C(=O)N(C)C1CCS(=O)(=O)C1)N1C(=O)/C(=C/c2ccc(F)cc2)SC1=S (stereo not drawn)	0	8	0	-2	-36	x	x
O=[N+]([O-])c1ccc(N2CCN(c3ccc(Cl)nn3)CC2)cc1NC1CC1	15	0	5	-1	-7	x	x
CCn1c(/C=C/Nc2ccccc2)[n+](CC)c2ccc(Cl)cc21	-1	-6	3	11	-1	x	x
O=C(NCc1ccc2c(c1)OCO2)c1ccccc1Cl	-1	-1	2	1	2	x	x
O=C(O)c1ccc(-n2c(-c3cc(-c4ccco4)[nH]n3)n[nH]c2=S)cc1	-2	6	43	67*	27	69*	-8	Scp-1 Tm shift=-6
COc1ccc(-n2sc3ccccc3c2=O)cc1	-2	-2	-2	x	2	x	x
CCOC(=O)c1sc2nc(N3CCOCC3)c3c(c2c1N)CCC3	3	2	-12	-17	-17	x	x
Cc1cc(C(=O)COC(=O)Cc2n[nH]c(=O)c3ccccc23)c(C)n1-c1ccc2c(c1)OCCO2	0	0	-12	-10	-2	x	x
COc1cc(/C=C/C(=O)O[C@H]2[C@H](O[C@@H]3O[C@@H](C)[C@H](O)[C@@H](O)[C@H]3O)[C@@H](O)[C@H](OCCc3ccc(O)c(OC)c3)O[C@@H]2CO)ccc1O	0	-1	8	-6	-3	x	x
O=C(c1cccs1)N1C[C@H](O)[C@@H](n2cc(-c3ccc(F)cc3)nn2)C[C@@H]1c1ccccc1	-1	2	1	x	0	x	x
CC(=O)OCCNc1cc(N2CCN(C)CC2)c2noc3c2c1C(=O)c1ccccc1-3	4	5	-15	7	-35	x	x
COc1ccc(CNC(=O)CCCn2c(=S)[nH]c3cc4c(cc3c2=O)OCO4)cc1	0	8	2	-5	-29	x	x
O=C(NC1CCSC1=O)c1cccc(C(=O)NC2CCSC2=O)c1 (stereo not drawn)	8	0	3	95*	1	65*	-18	Scp-1 Tm shift=3
Cn1c(SCC(=O)N/N=C/C=C/c2ccco2)nc2ccccc21	28	-1	57*	73*	-1	62*	-9	Scp-1 Tm shift=1
C[C@H](NC(=O)c1ccco1)C(=O)NNC(=O)c1ccc(F)cc1	0	-3	1	99*	-2	0	-10
COc1ccc(C2CCc3cc(OC)c(OC)cc3C2NC=O)cc1OC (stereo not drawn)	-2	-3	7	x	-2	x	x
ON=Cc1cccn1-c1ccccc1	0	-2	-1	-4	-6	x	x
CN(Cc1ccccc1)/C(=N/O)c1cccc(Cl)c1	1	2	-1	-10	8	x	x
Cc1c(C(=O)O)oc2ccc(S(=O)(=O)NCCC3=CCCCC3)cc12	1	-1	-1	52*	0	1	-4
Cc1cc2ccccn2c1C(=O)c1ccc(N/N=C/c2ccc(C(=O)O)cc2)c([N+](=O)[O-])c1	8	99*	88*	114*	104*	70*	-19	Scp-1 Tm shift=6.4*
